# SENP6 inh: SENP6 protease inhibitors, primary screen, biochemical, luminescence, uHTS. Sentrin-specific protease 6 (Homo sapiens), Q9GZR1. Recombinant SENP6 catalytic domain, aminoluciferin luminescence. inhibition, % at 10 µM. 1.8% of 330,000 active;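 active means inhibition above about 50% at the single tested dose, limit read from the data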;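 further: plate controls were DMSO wells with enzyme for no effect and DMSO wells lacking enzyme for full effect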
# HSP90 inh: HSP90 inhibitors, primary screen, cell lysate, luminescence. Heat shock protein HSP 90 (rabbit reticulocyte lysate; luciferase refolding). Rabbit reticulocyte lysate, luciferase refolding luminescence, 3 h. inhibition, % at 5.6 µM. 0.91% of 290,000 active. AID 1789, 2009;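 active means inhibition above the screen-wide mean plus 3 SD, computed separately per campaign, cut at about 16% in these data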;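 further: 0% = DMSO wells and 100% = 60 µM geldanamycin wells; inhibitors lower the luminescence because luciferase stays unfolded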
# SENP8 block-1: SENP8 protease inhibitors, primary screen, biochemical, luminescence; 1.2% of 330,000 active; Sentrin-specific protease 8 (Homo sapiens), Q96LD8; inhibition, % at 10 µM; purified SENP8, Z-RLRGG-aminoluciferin cleavage; in the data active means inhibition above about 50%
# SENP1 FRET inh: human SENP1 catalytic domain inhibitors, primary screen, biochemical, FRET, uHTS. Sentrin-specific protease 1 (Homo sapiens), Q9P0U3. recombinant SENP1 catalytic domain, CyPet-SUMO1-YPet FRET cleavage. inhibition, % at 10 µM. 0.21% of 360,000 active. AID 624204, 2012;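 active means inhibition at least 30% at 10 µM, raw YFP signal under a set limit, fluorescence ratio 0.5 to 1.5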;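 further: 0% = enzyme with DMSO and 100% = no enzyme wells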
# Target sequence (Q9P0U3 419-644 limits assumed): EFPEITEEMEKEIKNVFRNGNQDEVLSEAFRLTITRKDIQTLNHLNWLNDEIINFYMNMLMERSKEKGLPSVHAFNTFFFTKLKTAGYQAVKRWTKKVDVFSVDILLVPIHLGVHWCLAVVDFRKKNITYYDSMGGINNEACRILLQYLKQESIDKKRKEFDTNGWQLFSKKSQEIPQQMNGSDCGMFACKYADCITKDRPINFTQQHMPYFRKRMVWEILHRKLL
#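 Controls: no-enzyme wells low, DMSO-plus-enzyme wells high control. Test system: human recombinant His6-tagged SENP1 catalytic domain enzyme. Reagent: SFCypet-SUMO1-SFYpet FRET protein substrate, 25 nM final. Doses: one dose per compound, 10 µM, 0.5% DMSO. Detection: FRET, CFP and YFP emission. Timing: 50 min reaction at room temperature.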
# SENP8 block-2: human SENP8 protease inhibitors, primary screen, biochemical, fluorescence, Nedd8 protein substrate, uHTS; recombinant SENP8; inhibition, % at 20 µM; 0.64% of 360,000 active; in the data active means inhibition mostly above about 40%, no sharp cut-off; inactive means mostly below about 27%
# SENP7 block: SENP7 protease inhibitors, primary screen, biochemical, luminescence, uHTS; Sentrin-specific protease 7 (Homo sapiens), Q9BQF6; AID 434973, 2010; 1.5% of 330,000 active; recombinant SENP7, Z-RLRGG-aminoluciferin luminescence, 40 min; inhibition, % at 5 µM;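 active means inhibition above about 50% at the single test dose, limit read from the data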;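 further: plate controls were DMSO with enzyme for no effect and no enzyme buffer wells for full effect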
# Target sequence (Q9BQF6 706-1050 limits assumed): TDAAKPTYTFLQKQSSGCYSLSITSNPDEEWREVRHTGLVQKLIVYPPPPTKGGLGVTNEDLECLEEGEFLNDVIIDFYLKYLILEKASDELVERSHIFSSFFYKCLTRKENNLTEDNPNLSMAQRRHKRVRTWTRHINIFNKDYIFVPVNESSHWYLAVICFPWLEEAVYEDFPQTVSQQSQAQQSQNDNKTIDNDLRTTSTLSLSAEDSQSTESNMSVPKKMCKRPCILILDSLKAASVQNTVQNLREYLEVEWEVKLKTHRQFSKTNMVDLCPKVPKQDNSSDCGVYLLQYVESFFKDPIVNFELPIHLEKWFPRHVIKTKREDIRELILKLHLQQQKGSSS
# HSP90 inh confirm: HSP90 inhibitors, confirmation, cell lysate, luminescence | shares compounds with HSP90 inh | rabbit reticulocyte lysate, luciferase refolding luminescence, 3 h | inhibition, % at 5.9 µM | 64% of 2,300 active | AID 1846, 2009; in the data active means inhibition above about 18%;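 further: 0% = vehicle wells and 100% = reference inhibitor wells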
# luciferase ctr: firefly luciferase inhibitors, HSP90 counter-screen, confirmation, artefact control for HSP90 inhibitor project, biochemical, luminescence, triplicate; 48% of 2,300 active; AID 1847, 2009; inhibition, % at 5.9 µM; purified native firefly luciferase; shares compounds with HSP90 inh;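 active means inhibition above the mean inhibition of all tested sample wells plus 3 SD, cut at about 10% in these data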;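 further: 0% = DMSO with luciferase and 100% = wells lacking luciferase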
# SENP8 confirm: SENP8 protease inhibitors, retest, confirmation, biochemical, luminescence, single concentration; shares compounds with SENP7 block; Recombinant SENP8, Z-RLRGG-aminoluciferin luminescence, 60 min; inhibition, % at 12.5 µM; 40% of 6,200 active;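 active means mean inhibition across replicates above about 50%, limit read from the data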
# SENP6 confirm: SENP6 protease inhibitors, confirmation, biochemical, luminescence, single concentration | shares compounds with SENP7 block | recombinant SENP6, Z-RLRGG-aminoluciferin luminescence | inhibition, % at 12.5 µM | 58% of 6,200 active
# SENP7 conf: SENP7 protease inhibitors, retest, confirmation, biochemical, luminescence, single concentration. shares compounds with SENP7 block. recombinant SENP7, Z-RLRGG-aminoluciferin luminescence, 40 min. inhibition, % at 12.5 µM. 69% of 6,200 active. AID 488917, 2010
# Casp3 select: caspase-3 protease inhibitors, confirmation, selectivity assay for SENP inhibitor project, biochemical, single concentration; 60% of 6,200 active; purified caspase-3, Z-DEVD-aminoluciferin luminescence, 60 min; AID 488918, 2010; inhibition, % at 12.5 µM; shares compounds with SENP7 block;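 active means mean inhibition above about 50%, limit read from the data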;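 further: plate controls were enzyme with DMSO for no effect and wells without caspase-3 for full effect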
# SENP luc ctr: counter-screen for SENP inhibitors: luminescence interference. shares compounds with SENP7 block. 39% of 6,200 active. inhibition, % at 12.5 µM. Pre-incubated SENP8/Z-RLRGG-aminoluciferin, luciferase luminescence interference. AID 488919;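 active means mean inhibition above about 50% when retested at one dose, limit read from the data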;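 further: plate controls were DMSO wells with completed reaction for no effect and substrate without enzyme for full effect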
# Starred values were filed as active, the others as inactive; . = no result given. A selection: hits, their analogues and other compounds. The true share with any hit is near 2.9%.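 How the source made its calls, unless noted: active means mean inhibition above about 50% in the one-dose retest (limit read from the data); inactive means the rest.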
SMILES,SENP6 inh,HSP90 inh,SENP8 block-1,SENP1 FRET inh,SENP8 block-2,SENP7 block,HSP90 inh confirm,luciferase ctr,SENP8 confirm,SENP6 confirm,SENP7 conf,Casp3 select,SENP luc ctr
COC(=O)C[C@@H]1CC[C@@H](NS(=O)(=O)c2ccc(OC)cc2)[C@@H](CO)O1,.,.,.,-0.6,26.7,.,.,.,.,.,.,.,.
O=C1c2ccccc2-c2cccnc21,1.6,-1.5,-2.7,0.3,14.1,-3.9,.,.,.,.,.,.,.
CC1(OC(=O)CCc2ccccc2)C(=O)C=C2C=C(C3CC3)OC=C2C1=O (centres undefined),-10.0,.,4.9,.,.,-3.5,.,.,.,.,.,.,.
Cc1cccc(C(=O)n2c(=S)nc3cc(C)ccn32)c1,74.8*,17.8*,57.8*,0.5,-20.1,81.2*,57.2*,46.9*,63.3*,71.6*,86.7*,45.9,30.5
c1ccc(-n2nnc3c(N4CCOCC4)ncnc32)cc1,81.4*,30.0*,50.4*,-3.4,23.8,74.6*,66.5*,55.3*,10.8,13.7,33.2,33.6,21.2
CC(=O)N(C)c1ccc(N2CCOCC2)c2c1C(=O)c1ccccc1C2=O,-4.7,.,1.7,0.5,32.2,-0.4,.,.,.,.,.,.,.
COC(=O)CCC(C)C1CCC2C3C(OC(C)=O)CC4CC(O)CCC4(C)C3CC(O)C12C (centres undefined),.,.,.,-0.8,6.4,.,.,.,.,.,.,.,.
COc1ccccc1C(=O)O/N=C1/CCCc2c1ccc(OC)c2[N+](=O)[O-],-8.8,-0.3,-2.9,-1.5,28.6,13.5,.,.,.,.,.,.,.
CCCc1ccc(-c2ccc(F)c(N)c2)nc1,95.2*,53.4*,93.9*,0.4,-6.9,95.7*,76.7*,68.5*,94.2*,97.3*,102.6*,96.7*,95.7*
Cc1c(CC(=O)O)c(=O)oc2cc(OCc3ccc(F)cc3F)ccc12,11.0,6.5,-7.7,0.6,-272.1,-3.2,.,.,.,.,.,.,.
CSc1ccc(/C=N/Nc2ccc(Cl)c(C(=O)O)c2)cc1,76.3*,33.1*,77.1*,-0.2,-69.3,-3.9,79.9*,54.3*,-27.9,90.8*,99.8*,25.0,92.1*
CC(C)(C)c1ccc(C(=O)NCC(=O)OCC(=O)N2CCCC2)cc1,-7.3,.,5.2,0.0,14.0,-1.6,.,.,.,.,.,.,.
CCN(CC)c1cc(Cl)c2nonc2c1N,44.0,1.3,16.6,14.9,37.1,10.5,.,.,.,.,.,.,.
O=C(CCCCC(=O)OCC1CCCO1)OCC1CCCO1 (centres undefined),.,.,.,4.1,3.8,.,.,.,.,.,.,.,.
CC1CC(C)(C)Nc2ccc(OC(=O)c3ccco3)cc21 (centres undefined),-12.7,5.8,-4.2,1.3,21.6,-5.1,.,.,.,.,.,.,.
CC1=NN(c2ccccc2)C(=O)C1N=Nc1cccc(O)c1 (centres undefined),5.3,3.1,4.0,1.0,27.3,-4.0,.,.,.,.,.,.,.
CN=c1scc(-c2ccc(F)cc2)n1/N=C/c1ccc(O)c(O)c1,61.8*,19.7*,46.4,-9.6,-31.0,11.7,42.4*,18.8*,74.7*,71.8*,85.8*,39.1,60.2*
Cc1ccc2nc(-c3ccccc3N)[nH]c2c1,93.2*,21.5*,89.6*,-0.5,-436.7,95.0*,38.6*,33.2*,32.0,95.6*,102.1*,91.4*,90.3*
CCCC(=Nc1ccccc1)C1=C(O)C(C(=O)OC)C(C)(C)CC1=O (centres undefined),-21.9,2.0,-7.3,6.4,12.3,2.2,.,.,.,.,.,.,.
Clc1ccc2nc(-c3ccccc3)cn2c1,95.5*,35.7*,92.4*,-0.2,-147.2,97.0*,55.3*,41.6*,4.0,85.8*,99.0*,91.4*,33.3
O=C(Nc1ccc(F)cc1F)c1ccc2c(c1)OCCO2,89.1*,23.1*,77.9*,3.1,3.0,88.7*,32.0*,11.7*,8.1,82.4*,97.9*,93.1*,56.4*
CC1(C)SC(=S)N(/N=C/c2ccc(O)cc2)C1N(O)C(=O)Nc1ccc([N+](=O)[O-])cc1 (centres undefined),-8.5,-1.6,-10.7,1.5,29.3,-12.4,.,.,.,.,.,.,.
Cc1ccc(F)c(NC(=S)Nc2cccc3ccccc23)c1,87.7*,17.7*,83.5*,-15.3,-453.4,45.5,-5.7,-8.7,10.2,10.2,0.7,-5.3,-2.6
Cc1ccc(-c2nc(-c3ccncc3)no2)c(Cl)c1,71.2*,27.9*,74.6*,-0.8,3.5,88.7*,48.1*,46.6*,-7.9,9.6,42.1,28.2,27.4
CC(=O)c1ccccc1C(=O)N1CCCC(CNC(=O)c2ccc(F)cc2)C1 (centres undefined),.,.,.,1.8,12.3,.,.,.,.,.,.,.,.
CCOC(=O)c1sc2nc3c(cc2c1N)COC(C(C)C)C3 (centres undefined),20.3,24.7*,-2.6,-95.5,-262.1,51.4*,44.3*,41.1*,11.9,7.9,6.5,17.9,3.4
O=C(O)c1cc(N/N=C/c2ccc(N3CCOCC3)cc2)ccc1Cl,-17.3,38.8*,50.9*,-8.5,-283.5,30.8,82.8*,64.7*,75.2*,73.4*,94.2*,22.9,74.7*
CCOC(=O)COc1ccccc1C(=O)c1cnn(-c2ccccc2)c1,7.4,-0.2,-5.6,0.6,15.4,1.8,.,.,.,.,.,.,.
O=C(Nc1ccc2c(c1)OCCO2)c1ccc(Cl)cc1Cl,71.3*,33.2*,49.3,0.0,5.7,66.6*,39.8*,30.2*,70.0*,66.1*,86.7*,69.9*,64.8*

# Compound activity as filed in PubChem.
